# Reference: publication PMC11184607 (ACS Pharmacology & Translational Science, 2024)
# Bridge positions count the residues as written; N and C are the ends. Square brackets hold non-standard residues; d marks the D form. Peptide text beside a SMILES is read from it. * marks the point of attachment. NMe2Val = CC(C)[C@@H](C(=O)*)N(C)C; NMeI = CC[C@H](C)[C@H](NC)C(=O)O; NMeT = CN[C@H](C(=O)O)[C@@H](C)O; NMeL = CN[C@@H](CC(C)C)C(=O)O; dHiv = CC(C)[C@@H](O)C(=O)O; NMeS = CN[C@@H](CO)C(=O)O; dNMeA = CN[C@H](C)C(=O)O
# Assays:
# [1] = tested on: SF-268 GBM cells; assay: Cell viability; format: cell-based, human; conditions: read-out: EC50, SF-268 cells; 72 h
# How it was run: (§1)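 Cells are grown at 37 °C in 5% CO2. U87-MG and U251 are in MEM with 10% FBS, SF-268 in DMEM with 10% FBS, and SF-295 in RPMI 1640 with 10% FBS. HUVECs are pooled donors. Exposure is to the test compound (0.1 nM–1 μM) or 0.1% DMSO for 72 h. Viability is read by ATP luminescence as % of vehicle, n = 3 wells. […] comes from a logistic nonlinear fit over three independent comparisons.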
# [2] = tested on: GSC line 83; assay: GSC neurosphere viability, 72 h, line 83; format: cell-based, human; conditions: read-out: EC50, GSC type 83
# [3] = tested on: Hsp90; assay: Immunoblot of Hsp90 in U87-MG cells; format: cell-based, human; conditions: 1 30 nM, 2 1 μM, 24 h
# How it was run: (§2)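 U87-MG cells in MEM with 10% FBS are exposed 24 h to test compound (30 nM or 1 μM) or 0.1% DMSO. Protein-matched lysates (BCA) are run on SDS-PAGE, transferred to PVDF and detected with HRP secondary. Signals are normalized to α-tubulin and expressed relative to control. Three independent experiments; one-way ANOVA then t-test.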
# [4] = tested on: U251 GBM cells; assay: Cell viability; format: cell-based, human; conditions: read-out: EC50, U251 cells; 72 h
# How it was run: as §1
# [5] = tested on: BiP; assay: Immunoblot of BiP expression; format: cell-based, human
# [6] = tested on: Hsp70; assay: Immunoblot of Hsp70 in U87-MG cells; format: cell-based, human; conditions: 1 30 nM, 2 1 μM, 24 h
# How it was run: as §2
# [7] = tested on: GSC 157 neurospheres; assay: Neurosphere morphology of GSC 157 by light microscopy; format: cell-based, human; conditions: 100 nM, 24 h, relative to control-treated cells
# How it was run: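 Patient-derived GSC 157 cells are dissociated from tumour and expanded as neurospheres in medium with heparin 2 μg/mL, EGF 20 ng/mL and bFGF 10 ng/mL. Neurospheres receive test compound at 100 nM for 24 h. Morphology and neurosphere size are compared with control-treated cells.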
# [8] = tested on: subcutaneous xenografts; conditions: unmodified natural product; cited from earlier work
# [9] = tested on: HEK293FRT cells expressing WT or mutant (R66I) Sec61α; assay: Viability of WT versus Sec61α R66I mutant HEK293 cells; format: cell-based, human; conditions: 72 h or 3 + 3 day exposure
# How it was run: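 HEK293FRT cells carrying Sec61α R66I, with wild-type comparators, are grown in DMEM with 10% FBS, 6 mM L-glutamine and 1 mM pyruvate. They are exposed to increasing test compound concentrations or 0.1% DMSO for 72 h, or 3 + 3 days to avoid nutrient deprivation. ATP viability is read as % of vehicle, n = 3 wells. Logistic nonlinear fit; ≥3 independent experiments.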
# [10] = tested on: Gluc-U87 cells; assay: Viability of adherent GLuc-U87 cells; format: cell-based, human; conditions: 0.3–300 nM
# [11] = tested on: U87-MG GBM cells; assay: Cell viability; format: cell-based, human; conditions: read-out: EC50, U87-MG cells; 72 h
# How it was run: as §1
# [12] = tested on: patient-derived GSCs (M120, MGG6, M76, GBM8, and 157); format: cell-based, human; conditions: read-out: EC50, viability of 5/6 GSC lines; 72 h
# [13] = tested on: UPR markers (BiP, CHOP, sXBP1, GADD34, IRE1) mRNA; assay: qPCR of ER stress; format: cell-based, human; conditions: 80 nM plus thapsigargin 300 nM, 24 h
# How it was run: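 GSC neurospheres (MGG6, 83, M76, GBM8) are treated 24 h with test compound 80 nM, thapsigargin 300 nM, both together, or 0.1% DMSO. BiP, CHOP, sXBP1, GADD34 and IRE1 mRNA are measured by qPCR normalized to GAPDH and expressed as fold-change versus vehicle.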
# [14] = tested on: WT and mutant (R66I) Sec61α HCT116 colon cancer cells; assay: Viability of WT versus Sec61α R66I mutant HCT116 cells; format: cell-based, human; conditions: 72 h and 6 days (3 + 3 day exposure)
smiles,measurement,setting,value
"CC[C@H](C)[C@H]1C(=O)N[C@@H](C)C(=O)N(C)[C@@H](CC(C)C)C(=O)N[C@@H](Cc2ccc(OC)cc2)C(=O)N(C)[C@H](C)C(=O)O[C@H](C)[C@H](N(C)C(=O)[C@H](CC(C)C)N(C)C(=O)[C@H](COC)N(C)C(=O)[C@H](OC(=O)[C@H](C(C)C)N(C)C)C(C)C)C(=O)N(C)[C@@H](COC)C(=O)N1C [compound 1, Coibamide A] (NMe2Val-[dHiv][NMeS](Me)[NMeL][NMeT][NMeS](Me)[NMeI]A[NMeL]Y(Me)[dNMeA]; ester 4-C)",EC50,[1],> 700 nM
same,EC50,[2],~100 nM
same,Hsp90 expression,[3],upregulation
same,EC50,[4],> 700 nM
same,"BiP expression, GSC line 83","[5]; 1 250 nM and 500 nM, 2 3 µM, 72 h",decrease
same,"BiP protein expression, GSC MGG6 neurospheres and adherent U87-MG cells","[5]; immunoblot, 24 h",downregulation
same,Hsp70 expression,[6],upregulation
same,Change in neurosphere morphology,[7],reduction in neurosphere size
same,Safety after repeat dosing in mice bearing subcutaneous xenografts,[8],adverse safety profile
same,Response of mutant Sec61(R66I) HEK293 cells relative to WT,[9],resistant
same,Cell viability at 18 h,[10],no change in cell viability
same,EC50,[11],18 nM
same,EC50,[12],< 4 nM
same,"Effect on thapsigargin-induced upregulation of all UPR markers, GSC line MGG6",[13],almost completely abrogated
same,Effect of Sec61α R66I mutation on cytotoxic response relative to WT HCT116 cells,[14],mild resistance
